Source: ChEMBL document CHEMBL1145087 (J Med Chem, 2003)

Key:
Homo sapiens = species on record: Homo sapiens; test: Relative potency for human mineralocorticoid and progesterone receptors
[1] = molecular target: T1, Progesterone receptor (Homo sapiens) (UniProt P06401); test: Percent agonistic effect towards human progesterone receptor in CV-1 cells; assay type: functional, cell-based
T1 sequence (whole entry): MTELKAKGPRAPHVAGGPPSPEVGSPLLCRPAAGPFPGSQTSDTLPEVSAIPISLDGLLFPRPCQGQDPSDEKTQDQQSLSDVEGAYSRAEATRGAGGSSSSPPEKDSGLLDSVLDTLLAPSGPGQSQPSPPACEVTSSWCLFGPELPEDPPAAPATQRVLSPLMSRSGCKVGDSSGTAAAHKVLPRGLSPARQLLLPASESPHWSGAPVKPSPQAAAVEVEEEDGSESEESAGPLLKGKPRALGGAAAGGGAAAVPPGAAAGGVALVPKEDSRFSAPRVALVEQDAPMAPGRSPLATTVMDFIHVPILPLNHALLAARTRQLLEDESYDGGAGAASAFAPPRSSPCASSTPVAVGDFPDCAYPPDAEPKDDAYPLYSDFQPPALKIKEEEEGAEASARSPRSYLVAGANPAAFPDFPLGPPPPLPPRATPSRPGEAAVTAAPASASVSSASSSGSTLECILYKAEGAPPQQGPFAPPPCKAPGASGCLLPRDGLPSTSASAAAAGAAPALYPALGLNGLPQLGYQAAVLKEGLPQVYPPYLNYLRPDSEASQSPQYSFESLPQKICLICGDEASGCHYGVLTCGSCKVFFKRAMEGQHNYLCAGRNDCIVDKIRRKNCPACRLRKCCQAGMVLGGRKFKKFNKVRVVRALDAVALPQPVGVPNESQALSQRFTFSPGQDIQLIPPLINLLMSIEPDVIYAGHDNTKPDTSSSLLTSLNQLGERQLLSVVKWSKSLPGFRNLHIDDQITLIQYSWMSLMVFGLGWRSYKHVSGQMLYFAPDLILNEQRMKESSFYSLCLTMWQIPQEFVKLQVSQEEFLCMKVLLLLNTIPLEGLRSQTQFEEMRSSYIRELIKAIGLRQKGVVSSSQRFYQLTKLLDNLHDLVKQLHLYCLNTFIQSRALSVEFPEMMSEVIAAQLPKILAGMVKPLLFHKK

Androgen receptor = molecular target: T2, Androgen receptor (Homo sapiens, UniProt P10275); test: biochemical
T2 sequence (P10275 whole entry): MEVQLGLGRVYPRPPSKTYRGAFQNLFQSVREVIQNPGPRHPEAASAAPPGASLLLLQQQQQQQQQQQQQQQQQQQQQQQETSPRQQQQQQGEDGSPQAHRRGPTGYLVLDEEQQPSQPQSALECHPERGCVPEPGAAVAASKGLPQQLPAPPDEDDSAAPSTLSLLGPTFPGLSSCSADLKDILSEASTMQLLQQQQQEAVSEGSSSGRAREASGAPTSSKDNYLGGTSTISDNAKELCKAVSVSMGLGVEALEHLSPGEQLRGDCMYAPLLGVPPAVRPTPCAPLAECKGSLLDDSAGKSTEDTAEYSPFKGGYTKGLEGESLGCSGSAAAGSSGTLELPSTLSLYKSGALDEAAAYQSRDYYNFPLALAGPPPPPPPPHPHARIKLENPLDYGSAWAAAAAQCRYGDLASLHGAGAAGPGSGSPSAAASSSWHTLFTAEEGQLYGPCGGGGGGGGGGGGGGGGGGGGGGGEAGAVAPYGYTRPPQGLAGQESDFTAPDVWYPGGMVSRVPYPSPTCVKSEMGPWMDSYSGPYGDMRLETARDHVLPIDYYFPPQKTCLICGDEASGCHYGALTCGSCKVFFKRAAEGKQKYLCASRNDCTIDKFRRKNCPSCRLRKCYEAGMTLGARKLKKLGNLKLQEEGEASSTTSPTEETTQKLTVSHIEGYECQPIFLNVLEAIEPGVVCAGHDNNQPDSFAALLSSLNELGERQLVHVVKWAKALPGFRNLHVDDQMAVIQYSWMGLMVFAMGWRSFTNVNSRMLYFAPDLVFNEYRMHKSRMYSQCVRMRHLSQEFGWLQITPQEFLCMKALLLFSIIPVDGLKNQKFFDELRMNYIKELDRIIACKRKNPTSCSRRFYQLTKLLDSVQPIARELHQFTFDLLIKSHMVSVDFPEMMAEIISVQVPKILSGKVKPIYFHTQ

Estrogen receptor [2] = molecular target: T3, Estrogen receptor (Homo sapiens, UniProt Q92731+P03372)
[3] = molecular target: T1, Progesterone receptor (Homo sapiens); test: Percent agonistic effect towards human progesterone receptor in T47D breast cancer cells; assay type: functional, cell-based
Estrogen receptor [4] = molecular target: T3, Estrogen receptor; test: Antagonistic efficacy against human estrogen receptor; assay type: functional
Procedure, shortened: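 Cotransfection LUC reporter assay for hER. Antagonist efficacy is the % maximal inhibition of a standard agonist (estradiol is the reference agonist for hER) applied at its EC50.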

[5] = molecular target: T4, Mineralocorticoid receptor (Homo sapiens, UniProt P08235); test: Inhibitory activity against human Mineralocorticoid receptor
T4 sequence (P08235 whole entry): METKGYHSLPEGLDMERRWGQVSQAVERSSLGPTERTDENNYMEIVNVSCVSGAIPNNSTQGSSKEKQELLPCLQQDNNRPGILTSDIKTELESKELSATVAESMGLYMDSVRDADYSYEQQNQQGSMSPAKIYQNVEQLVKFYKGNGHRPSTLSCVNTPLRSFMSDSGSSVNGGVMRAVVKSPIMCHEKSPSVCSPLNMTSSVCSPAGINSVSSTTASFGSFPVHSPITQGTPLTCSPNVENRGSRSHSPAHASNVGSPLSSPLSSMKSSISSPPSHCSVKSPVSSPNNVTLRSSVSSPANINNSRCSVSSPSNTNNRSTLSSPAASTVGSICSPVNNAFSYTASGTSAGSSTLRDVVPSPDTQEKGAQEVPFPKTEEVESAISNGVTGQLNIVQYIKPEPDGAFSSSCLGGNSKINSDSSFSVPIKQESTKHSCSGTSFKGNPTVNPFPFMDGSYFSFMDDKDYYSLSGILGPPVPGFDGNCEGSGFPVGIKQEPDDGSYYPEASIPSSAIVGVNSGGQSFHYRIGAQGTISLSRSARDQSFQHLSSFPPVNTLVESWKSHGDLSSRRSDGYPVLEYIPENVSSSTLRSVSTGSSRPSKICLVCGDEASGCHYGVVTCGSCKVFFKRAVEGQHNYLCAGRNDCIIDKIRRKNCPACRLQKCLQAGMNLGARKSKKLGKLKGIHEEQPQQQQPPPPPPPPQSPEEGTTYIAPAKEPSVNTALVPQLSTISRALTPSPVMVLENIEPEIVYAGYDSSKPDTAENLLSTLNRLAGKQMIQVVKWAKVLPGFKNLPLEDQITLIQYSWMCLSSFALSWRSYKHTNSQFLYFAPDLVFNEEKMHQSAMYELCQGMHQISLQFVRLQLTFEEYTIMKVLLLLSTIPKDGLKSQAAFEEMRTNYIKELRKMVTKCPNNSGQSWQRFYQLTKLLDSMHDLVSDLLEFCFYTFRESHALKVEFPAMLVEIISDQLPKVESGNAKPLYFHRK

Progesterone receptor = molecular target: T5, Progesterone receptor (Homo sapiens, UniProt P06401); test: Agonistic activity against human progesterone receptor in T47D breast cancer cells; assay type: functional, cell-based
T5 sequence (P06401 whole entry): T1 sequence (whole entry)

SMILES	Ratio (Homo sapiens)	Efficacy [1] [%]	Ki (Androgen receptor) [nM]	Efficacy [3] [%]	EC50 (Progesterone receptor) [nM]	IC50 (Estrogen receptor [2]) [nM]	Efficacy (Estrogen receptor [4]) [%]	IC50 [5] [nM]
CC1=CC(C)(C)Nc2ccc3c(c21)/C(=C/c1ccsc1)Oc1ccc(F)cc1-3	> 1000	174	669	48	5.5	3488	36	1900
CCc1ccccc1/C=C1\Oc2ccc(F)cc2-c2ccc3c(c21)C(C)=CC(C)(C)N3	167	161	1590	51	18	–	–	334
CC1=CC(C)(C)Nc2ccc3c(c21)/C(=C/c1ccncc1C)Oc1ccc(F)cc1-3	511	138	> 1000	46	4.6	1149	44	363

Now from value to compound, other results behind:

Ratio (Homo sapiens)	Efficacy [1] [%]	Ki (Androgen receptor) [nM]	Efficacy [3] [%]	EC50 (Progesterone receptor) [nM]	SMILES	IC50 (Estrogen receptor [2]) [nM]	Efficacy (Estrogen receptor [4]) [%]	IC50 [5] [nM]
> 1000	163	960	43	9	CC1=CC(C)(C)Nc2ccc3c(c21)/C(=C/c1ccccc1C)Oc1c(F)cccc1-3	2443	41	1850
> 1000	171	1460	45	11	CC1=CC(C)(C)Nc2ccc3c(c21)/C(=C/c1ccccc1)Oc1c(F)cccc1-3	–	–	–
